Here are results for seven compounds from ChEMBL document CHEMBL5113407, “Identification and development of a series of disubstituted piperazines for the treatment of Chagas disease” (Eur J Med Chem, 2022).

Each structure is given as a SMILES string. In brackets after ≈: the same amount, converted by molar mass. Activity calls are given as the source filed them. No cut-off for these calls is given here.

Data set [1] has as its system Trypanosoma cruzi. The data set is described as follows: Antitrypanosomal activity against intracellularTrypanosoma cruzi amastigote. The data set is classed as functional, organism-based. Put shortly:
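Intracellular T. cruzi amastigote assay; potency expressed as pEC50 from at least three independent replicates, SD ≤0.2.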

Data set [2] is described as follows: Intrinsic clearance in mouse liver microsomes. It is filed as ADME, Microsome.
A short description of data set [3]: Kinetic solubility of compound. Conditions: read-out: Kinetic_solubility. The data set is classed as physicochemical. Summed up: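 Kinetic solubility read by charged aerosol detection (CAD).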
A short description of data set [4]: Inhibition of Trypanosoma cruzi CYP51.
Data set [5] relates to Trypanosoma cruzi. The data set is described as follows: Antitrypanosomal activity against Trypanosoma cruzi infected in mouse assessed as decrease in parasite level at 50 mg/kg twice daily for 5 days cotreated with 1-ABT. Conditions: time 5.0 day. The data set is classed as functional, organism-based. Put shortly:
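Acute infection mouse model; drug given twice daily for 5 days from day 14 post-infection, with 1-ABT 50 mg/kg given 30 min before each dose. Vehicle controls dosed b.i.d. at 10 mL/kg. Whole-body bioluminescence imaging, dorsal and ventral, quantified as total flux (p/s). Cyclophosphamide 200 mg/kg i.p. on days 28, 32 and 36 post-infection to detect relapse. Blood sampled on days 1 and 5 (n = 3).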

By EC50 is commonly meant the concentration needed to bring the measured effect to its halfway point. A higher EC50 goes with weaker potency. With `COc1ccc(S(=O)(=O)Nc2ccc(Cn3cc4c(n3)CN(C(=O)c3cccc(Cl)c3)C4)cc2)cc1`, in data set [1], the EC50 was 12.6 µM.
`Cc1ccc(S(=O)(=O)Nc2ccc(CN3CCN(C(=O)c4cc(=O)c5ccccc5n4C)CC3)cc2)cc1`: in data set [1], the EC50 was 3.98 µM. Besides, the CLint in data set [2] was over 50 mL/min/g. For the same compound, the solubility kinetic in data set [3] came to 29 µM (≈ 15.4 µg/mL).
The pIC50 is the negative decadic logarithm of the IC50, by convention in mol/L. A higher pIC50 goes with a small IC50. The compound `Cc1ccc(S(=O)(=O)Nc2ccc(CN3CCN(C(=O)c4cccc(Cl)c4)CC3)cc2)cc1` returned a negative logarithm of the IC50 (pIC50) in data set [4] of 4.7. Further, the CLint in data set [2] was over 50 mL/min/g. Besides, the outcome in data set [5] was Active.
For `Cc1ccc(S(=O)(=O)Nc2ccc(CN(C)[C@H]3CCN(C(=O)c4cccc(Cl)c4)C3)cc2)cc1`, the CLint in data set [2] is over 50 mL/min/g.
Same read-out and setting: for `Cc1ccc(S(=O)(=O)Nc2ccc(CN(C)[C@@H]3CCN(C(=O)c4cccc(Cl)c4)C3)cc2)cc1` the value was over 50 mL/min/g.
Regarding `Cc1ccc(S(=O)(=O)Nc2ccc(CN3CCN(C(=O)c4cccc(C#N)c4)CC3)cc2)cc1`, the midpoint of the response in data set [1], the EC50, lay at 0.398 µM.
Regarding `Cc1ccc(S(=O)(=O)Nc2ccc(CN3CCN(C(=O)Cc4coc5ccccc45)CC3)cc2)cc1`, the EC50 in data set [1] was 6.31 µM.
